Test results from ChEMBL document CHEMBL5352489, “Development of potent and selective degraders of PI5P4Kγ” (Eur J Med Chem, 2023).
The source made the active and inactive calls. The calls are words filed in the database; no cut-off is given here.

How the values were obtained:
[1] = molecular target: T1, Phosphatidylinositol 5-phosphate 4-kinase type-2 alpha (Homo sapiens) (UniProt P48426); experiment: Induction of PI5P4Kalpha degradation in human MOLT-4 cells at 1 to 10 uM incubated for 6 hrs by Immunoblot analysis; type: cell-based; details: dose 1-10 µM
T1 sequence (whole entry): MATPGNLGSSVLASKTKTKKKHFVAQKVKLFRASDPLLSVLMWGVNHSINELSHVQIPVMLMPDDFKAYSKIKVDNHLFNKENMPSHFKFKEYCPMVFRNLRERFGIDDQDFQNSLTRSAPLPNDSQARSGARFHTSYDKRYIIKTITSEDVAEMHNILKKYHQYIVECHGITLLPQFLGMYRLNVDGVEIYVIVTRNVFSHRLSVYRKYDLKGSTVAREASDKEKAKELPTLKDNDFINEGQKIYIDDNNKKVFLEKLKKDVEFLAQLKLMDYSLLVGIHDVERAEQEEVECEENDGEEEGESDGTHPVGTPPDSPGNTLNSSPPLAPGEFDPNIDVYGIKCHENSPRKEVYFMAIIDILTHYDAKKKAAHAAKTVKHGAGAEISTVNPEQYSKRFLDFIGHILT
Outline: (§1)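 MOLT-4 cells were grown in RPMI-1640 with L-glutamine, 10% FBS and 1% penicillin/streptomycin, then exposed to compound for 6 h. Cells were lysed in RIPA buffer (pH 8.0) with protease and phosphatase inhibitors, and protein was measured by BCA. Equal protein was run on 4–12% gels and blotted to PVDF. Membranes were probed with PI5P4Kα or PI5P4Kβ antibody at 4 °C overnight, then with IRDye secondary for 1 h at RT, and imaged on an Odyssey.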

[2] = molecular target: T2, Phosphatidylinositol 5-phosphate 4-kinase type-2 beta (Homo sapiens) (UniProt P78356); experiment: Induction of PI5P4Kbeta degradation in human MOLT-4 cells at 1 to 10 uM incubated for 6 hrs by Immunoblot analysis; type: cell-based; details: dose 1-10 µM; outline: as §1
T2 sequence (whole entry): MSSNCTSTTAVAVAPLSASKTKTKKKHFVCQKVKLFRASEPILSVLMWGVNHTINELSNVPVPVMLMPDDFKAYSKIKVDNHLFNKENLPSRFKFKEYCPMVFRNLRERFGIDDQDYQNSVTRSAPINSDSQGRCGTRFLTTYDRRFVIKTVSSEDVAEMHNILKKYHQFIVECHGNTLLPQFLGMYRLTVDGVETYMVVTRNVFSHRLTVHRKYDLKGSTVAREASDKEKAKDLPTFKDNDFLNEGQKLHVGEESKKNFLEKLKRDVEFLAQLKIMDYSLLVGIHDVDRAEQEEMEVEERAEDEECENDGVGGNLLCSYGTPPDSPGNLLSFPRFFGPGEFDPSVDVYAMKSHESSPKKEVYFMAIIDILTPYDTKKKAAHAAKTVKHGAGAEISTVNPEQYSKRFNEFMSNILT

[3] = molecular target: T1, Phosphatidylinositol 5-phosphate 4-kinase type-2 alpha (Homo sapiens); experiment: Binding affinity to full length recombinant human PI5P4Kalpha incubated for 30 mins in presence of ATP by HTRF assay
[4] = molecular target: T2, Phosphatidylinositol 5-phosphate 4-kinase type-2 beta (Homo sapiens); experiment: Binding affinity to full length wild type human PI5P4Kbeta by KINOMEscan KdELECT assay

Row | Activity [1] | Activity [2] | Activity [3] | Activity [4] | Structure (SMILES)
1 | inactive | inactive | inactive | inactive | Cc1ncsc1-c1ccc([C@H](C)NC(=O)[C@@H]2C[C@@H](O)CN2C(=O)[C@@H](NC(=O)CCCCCCCCC(=O)Nc2ccc(C(=O)Nc3cccc(Nc4cc(-c5c[nH]c6ccccc56)ncn4)c3)cc2)C(C)(C)C)cc1
2 | inactive | inactive | inactive | inactive | Cc1ncsc1-c1ccc([C@H](C)NC(=O)[C@@H]2C[C@@H](O)CN2C(=O)C(NC(=O)CCCCCCC(=O)Nc2ccc(C(=O)Nc3cccc(Nc4cc(-c5c[nH]c6ccccc56)ncn4)c3)cc2)C(C)(C)C)cc1 (single isomer, unassigned)

The next lines start with the compound.

Row | Structure (SMILES) | Activity [1] | Activity [2] | Activity [3] | Activity [4]
3 | CC(=O)N[C@H](C(=O)N1C[C@H](O)C[C@H]1C(=O)N[C@@H](C)c1ccc(-c2scnc2C)cc1OCCCCCNC(=O)c1ccc(C(=O)Nc2cccc(Nc3cc(-c4c[nH]c5ccccc45)ncn3)c2)cc1)C(C)(C)C | inactive | inactive | inactive | inactive
4 | Cc1ncsc1-c1ccc([C@H](C)NC(=O)[C@@H]2C[C@@H](O)CN2C(=O)[C@@H](NC(=O)CCCCC(=O)Nc2ccc(C(=O)Nc3cccc(Nc4cc(-c5c[nH]c6ccccc56)ncn4)c3)cc2)C(C)(C)C)cc1 | inactive | inactive | inactive | inactive
5 | Cc1ncsc1-c1ccc([C@H](C)NC(=O)[C@@H]2C[C@@H](O)CN2C(=O)[C@@H](NC(=O)CCC(=O)Nc2ccc(C(=O)Nc3cccc(Nc4cc(-c5c[nH]c6ccccc56)ncn4)c3)cc2)C(C)(C)C)cc1 | inactive | inactive | inactive | inactive
